Molecules are shown by their SMILES. In all, about 2,500 compounds went through this assay and about 460 (18%) were called active.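 The calls were made as follows: active = mean activation above a cutoff of low control average plus 3 SD from the earlier screen (cut at about 12% in these data); inactive = the rest.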 These entries were drawn from the full list.

A short description of this assay: compound fluorescence interference without thin filaments, confirmation, artefact control for cardiac RTF calcium sensitizer project, biochemical (AID 504382). Particulars: IANBD fluorescence interference counterscreen, buffer, EC20 Ca2+; at 7.2 µM; hits give high values; scaled: EC20 calcium 0, EC100 calcium 100. In outline:
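timing = compound incubation 15 min at 25 °C before fluorescence reading | technique = fluorescence at 480 nm excitation, 540 nm emission | evaluation = interference relative to controls | replication = triplicate wells per compound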
As for `O=c1cc(-c2ccccc2)oc2ccc(Br)cc12`, the fluorescence artifact activation is 0.06% (inactive).

As to `O=C(Nc1ccccc1)C1CC2CCCC(C1)C2=O` (stereo not given), the fluorescence artifact activation is 2.4% (inactive).

As for `CC1(c2ccc(OC(F)F)cc2)NC(=O)N(CC(=O)Nc2ccc(F)cc2)C1=O` (stereo not given), the fluorescence artifact activation was 0% (inactive).

`CCn1c(=O)c(C(=O)CN2CCCc3ccccc32)c(N)n(Cc2ccccc2)c1=O`: the fluorescence artifact activation is 15.2% (active).

As to `CC(C)NC(=O)C1CCCN(c2nnc(-n3cccc3)s2)C1` (stereo not given), the fluorescence artifact activation is 316% (active).

Regarding `COC(=O)C(C)n1cnc2c(nnn2Cc2ccc(Cl)cc2)c1=O` (stereo not given), the fluorescence artifact activation is 0.03% (inactive).

Take `CCOC(=O)c1cn(-c2ccc(F)c(F)c2F)c2c(F)c(F)c(F)cc2c1=O`: the fluorescence artifact activation was 0.24% (inactive).

Take `O=C1S/C(=C/c2ccc(N3CCOCC3)o2)C(=O)N1Cc1c(F)cccc1Cl`: the fluorescence artifact activation was 5.76% (inactive).

As to `CC(C)C(C(=O)O)N1C(=O)/C(=C/c2cccn2C)SC1=S` (stereo not given), the fluorescence artifact activation is 12.3% (active).

For the compound `Cc1ccc2c(C(=O)CN3CCC(C(N)=O)CC3)c(C)[nH]c2c1`, the fluorescence artifact activation was 9.54% (inactive).

For the compound `CCOC(=O)C1=C(COC(=O)c2ccc3ccccc3c2O)NC(=O)NC1C` (stereo not given), the fluorescence artifact activation was 0.49% (inactive).

Regarding `Cn1c(/C(C#N)=C(\O)CN2CCN(Cc3ccccc3)CC2)nc2ccccc21`, the fluorescence artifact activation is -0.07% (inactive).

Take `CCN1/C(=C/c2ccc3cc(C)ccc3[n+]2CC)Sc2cc(C)ccc21`: the fluorescence artifact activation is 0.41% (inactive).

For `CC(C)(C)c1ccc(-c2n[nH]c(=S)n2CC2CCCO2)cc1` (stereo not given), the fluorescence artifact activation was 34.7% (active).

For `CS(=O)(=O)Nc1nc2n(n1)C(c1ccccc1)C=C(c1ccc(Br)cc1)N2` (stereo not given), the fluorescence artifact activation was 13% (active).

On to `CCCc1ccc(OCc2ccc(C(=O)NN)o2)c(OC)c1`, for which the fluorescence artifact activation is -0.08% (inactive).

In the case of `Cc1ccc(S(=O)(=O)Nc2nc3ccccc3nc2NCc2ccco2)cc1`, the fluorescence artifact activation was 2.57% (inactive).

For the compound `CN1CCN(S(=O)(=O)c2cccc(C(=O)Oc3cccc(Br)c3)c2)CC1`, the fluorescence artifact activation is 0.74% (inactive).

In the case of `C/C(=N/NC(=O)Nc1ccccc1)c1ccc(C)cc1`, the fluorescence artifact activation was -0.02% (inactive).

As for `O=C(CSc1nnc(-c2ccco2)o1)NC1CCCCC1`, the fluorescence artifact activation is -0.05% (inactive).

Regarding `CCCN1CCc2c(sc(NC(=S)NC(=O)c3ccccc3)c2C#N)C1`, the fluorescence artifact activation was 11.1% (inactive).

Turning to `COC(=O)C1=C(CSc2nc3c(cc2C#N)CN(C)CC3)OC(N)=C(C#N)C1c1ccc(F)cc1` (stereo not given), the fluorescence artifact activation was -0.02% (inactive).

As to `CC(Sc1nnc(NCc2ccccc2)s1)C(=O)Nc1ccc2c(c1)C(=O)c1ccccc1C2=O` (stereo not given), the fluorescence artifact activation is 49% (active).

Turning to `Cn1c(CN2CCCC2)nc2cc(NC(=O)COc3ccc([N+](=O)[O-])cc3)ccc21`, the fluorescence artifact activation is 0.82% (inactive).

`Cc1ccc(N2C(=O)C3C(C(=O)c4ccccc4)=NN(c4ccccc4)C3C2=O)cc1` (stereo not given): the fluorescence artifact activation is 5.76% (inactive).

For `CCCCN=C1N/C(=C\c2ccco2)C(=O)N1c1ccccc1`, the fluorescence artifact activation was 78.2% (active).

Consider `O=[N+]([O-])c1cc(-c2ccn[nH]2)ccc1Cl`, for which the fluorescence artifact activation was -0.08% (inactive).

Consider `Nc1ccc2cc3[nH]c4cc(N)ccc4c3nc2c1`, for which the fluorescence artifact activation is 2.11% (inactive).

As to `COc1ccccc1CNc1cc(C)ccc1C`, the fluorescence artifact activation is 415% (active).

With `COc1ccc2cc(C(=O)N/N=C/c3sc4ccccc4c3O)ccc2c1`, the fluorescence artifact activation was 93.2% (active).

For `CCCNC(=S)N1CCC(NC(=O)C23CC4CC(CC(C4)C2)C3)CC1`, the fluorescence artifact activation was 0.09% (inactive).

As to `COc1ccc(OC)c(S(=O)(=O)N2CCC(C(=O)NCc3ccccn3)CC2)c1`, the fluorescence artifact activation was 1.09% (inactive).

For the compound `CCOc1ccccc1N(CC(=O)Nc1ccc(OC)c(OC)c1)S(=O)(=O)c1ccccc1`, the fluorescence artifact activation is 0.04% (inactive).

Regarding `O=C(NCCc1ccc(F)cc1)c1cccc2c1C(=O)c1ccc(N3CCC(Cc4ccccc4)CC3)cc1S2(=O)=O`, the fluorescence artifact activation was 33.5% (active).

Regarding `NS(=O)(=O)c1ccc(NCc2c(F)cccc2Cl)cc1`, the fluorescence artifact activation was 24.7% (active).

In the case of `O=c1cc(CN2CCCc3ccccc32)nc2sccn12`, the fluorescence artifact activation is 0.01% (inactive).

For the compound `Cc1ccc(NC(=O)COc2ccc(/C=N/NC(=O)CSCc3ccccc3)cc2)cc1`, the fluorescence artifact activation is 12.9% (active).

Regarding `CC1C/C(=C/c2cccn2C)C(=O)/C(=C/c2cccn2C)C1` (stereo not given), the fluorescence artifact activation is 0.08% (inactive).

Take `COc1ccc(CCNC(=O)C2CC(c3c(Cl)cccc3Cl)=NO2)cc1` (stereo not given): the fluorescence artifact activation is -0.04% (inactive).

In the case of `N=C1/C(=C\c2coc3ccc(O)cc3c2=O)C(=O)N=C2SC=CN12`, the fluorescence artifact activation was -0.02% (inactive).

With `CC(=O)Nc1ccc(Nc2c3c4c(cccc4n(C)c2=O)C(=O)c2ccccc2-3)cc1`, the fluorescence artifact activation was 5.51% (inactive).

Regarding `COC(=O)CCC(=O)OC1(C)C(=O)C=C2C=C(C3CC3)N(c3cccc(C#N)c3)C=C2C1=O` (stereo not given), the fluorescence artifact activation is -0.02% (inactive).

With `COCc1cc(C)n(CC(=O)Nc2ccccc2C(=O)OC)c(=O)c1C#N`, the fluorescence artifact activation was 5.24% (inactive).

For the compound `CCN1C(=O)c2cccc3c(N)ccc(c23)C1=O`, the fluorescence artifact activation was 0.02% (inactive).

Consider `C#CCOCCOCCOCCNc1nc(N2CCN(C(=O)Cn3cc(CCCCN)nn3)CC2)nc(N2CCN(C(=O)Cn3cc(CC(C)O)nn3)CC2)n1` (stereo not given), for which the fluorescence artifact activation was -0.09% (inactive).

As for `CC(Sc1nc2ncc(Cl)cc2[nH]1)C(=O)Nc1ccc(C(N)=O)cc1` (stereo not given), the fluorescence artifact activation is -0.03% (inactive).

On to `C=CCN1C(=O)c2cccc3c(N4CCCCC4)ccc(c23)C1=O`, for which the fluorescence artifact activation is 2.88% (inactive).

As for `CCOC(=O)/C(=C\c1ccc(N2CCC(c3ccccc3)=N2)cc1)C(C)=O`, the fluorescence artifact activation was -0.05% (inactive).

As for `CC(C(=O)c1ccc(Br)cc1)[n+]1cccc2ccccc21` (stereo not given), the fluorescence artifact activation is 11.8% (active).

On to `O=C(Nc1ccc(Br)cc1)c1ccc(Br)c(S(=O)(=O)Nc2cccnc2)c1`, for which the fluorescence artifact activation is 4.66% (inactive).

As for `CCc1ccc(C(=O)NNC(=O)c2cccc(N3C(=O)CCC3=O)c2)cc1`, the fluorescence artifact activation was 2.93% (inactive).

With `Cc1ccc(N=Cc2sc(O)c3ccccc23)cc1`, the fluorescence artifact activation was 0% (inactive).

`CCC(CC)c1nc(C#N)c(NC(C)c2ccccc2)o1` (stereo not given): the fluorescence artifact activation is 0% (inactive).

In the case of `Cc1nc(-n2[nH]c3c(c2=O)CCCC3)[nH]c(=O)c1Cc1ccccc1`, the fluorescence artifact activation is 7.51% (inactive).

`Cn1c(/C(C#N)=C/c2ccc(-c3ccc(S(N)(=O)=O)cc3)o2)nc2ccccc21`: the fluorescence artifact activation is 0.08% (inactive).

As to `O=C(N/N=C/c1cc([N+](=O)[O-])ccc1N1CCNCC1)c1ccc([N+](=O)[O-])cc1`, the fluorescence artifact activation was 5.53% (inactive).

On to `COCCNC(=O)/C(C#N)=C/c1ccc(N2CCOCC2)o1`, for which the fluorescence artifact activation was -0.05% (inactive).

Take `CCOc1ccccc1C=NNC(=O)CCCCC(=O)NN=Cc1ccccc1OCC`: the fluorescence artifact activation is 0.77% (inactive).

As for `CCc1ccc(C2C(C#N)=C(N)SC(N)=C2C#N)s1`, the fluorescence artifact activation is 0.05% (inactive).

Take `CN1CCN(c2nc3c(c(=O)n(C)c(=O)n3C)n2Cc2ccccc2F)CC1`: the fluorescence artifact activation is 0.14% (inactive).

Consider `COCCN(C(=O)CN1CCCc2ccccc21)c1c(N)n(Cc2ccccc2)c(=O)[nH]c1=O`, for which the fluorescence artifact activation is 3.59% (inactive).

For `CCOc1ccc(C2OC34CCCCC3C(C#N)(C#N)C2(C#N)C(=N)O4)cc1OC` (stereo not given), the fluorescence artifact activation is 0.1% (inactive).

For the compound `O=C(CCC1CCCN(C(=O)C2=CCCC2)C1)N1CCN(c2ccccn2)CC1` (stereo not given), the fluorescence artifact activation is -0.04% (inactive).

`O=C(Nc1ccc(Cl)cn1)C1CCN(S(=O)(=O)c2cccs2)CC1`: the fluorescence artifact activation was 74.6% (active).

Take `COc1cc2c3nnc(-c4ccc(F)cc4)c-3cn(Cc3cccc(C)c3)c2cc1OC`: the fluorescence artifact activation was 0.48% (inactive).

With `CCOC(=O)c1cccc(NC(=O)CSc2nc(N)cc(N)n2)c1`, the fluorescence artifact activation is -0.04% (inactive).

In the case of `N#C/C(=C\c1ccc(N2CCCCC2)o1)C(N)=O`, the fluorescence artifact activation is 2.99% (inactive).

In the case of `O=C1NC(c2ccco2)Nc2sc3c(c21)CCN(Cc1ccccc1)C3` (stereo not given), the fluorescence artifact activation is 0.37% (inactive).

Turning to `COc1cc2c(cc1NC(=O)COC(=O)/C=C/c1ccc([N+](=O)[O-])cc1)oc1ccccc12`, the fluorescence artifact activation was 796% (active).

`Cc1nc([N+](=O)[O-])c(Sc2nc3ccccc3n2C)n1Cc1ccccc1`: the fluorescence artifact activation was 17.2% (active).

For `CC(C(=O)O)N1C(=O)/C(=C/c2cccn2C)SC1=S` (stereo not given), the fluorescence artifact activation was 6.16% (inactive).

On to `CC1=Nc2ccccc2/C1=C/c1sc(=S)n(-c2cccc(C(=O)O)c2)c1O`, for which the fluorescence artifact activation is 0.55% (inactive).

As for `CCOC(=O)C(C(=O)Nc1cccc(C)n1)C1CCCCC1` (stereo not given), the fluorescence artifact activation was -0.06% (inactive).

For the compound `CCCCCCSc1ccc([C@@H]2[C@H]3C(=O)N(CC)C(=O)[C@H]3[C@]3(C(=O)OC)CCCCN23)cc1OC`, the fluorescence artifact activation was -0.04% (inactive).

Turning to `O=C1c2cccc3c(N4CCCCC4)ccc(c23)C(=O)N1c1cccc(O)c1`, the fluorescence artifact activation is 6.35% (inactive).

`O=C(O)CCC(=O)Nc1cc(C(F)(F)F)cc(C(F)(F)F)c1`: the fluorescence artifact activation is 3.32% (inactive).

With `N#Cc1ccc(S(=O)(=O)NC2CCCCNC2=O)cc1` (stereo not given), the fluorescence artifact activation is 26.9% (active).

Take `CCOc1ccc(NC(=S)c2ccncc2)cc1`: the fluorescence artifact activation was 0.07% (inactive).

Consider `Cn1cnnc1Sc1nc2ccccc2nc1NS(=O)(=O)c1ccccc1`, for which the fluorescence artifact activation is 4.87% (inactive).

For `Cc1cccc(N2CCN(C(=O)Cn3nc(Cc4ccncc4)c4ccccc4c3=O)CC2)c1C`, the fluorescence artifact activation is 4.88% (inactive).

Regarding `COc1ccccc1C(=O)Nc1nnn(C)n1`, the fluorescence artifact activation was -0.09% (inactive).

On to `COc1ccccc1C(=O)Oc1ccc2c(c1)O/C(=C\c1ccncc1)C2=O`, for which the fluorescence artifact activation is 8.13% (inactive).

For the compound `O=C1c2cccc3cc([N+](=O)[O-])cc(c23)C(=O)N1CCN1CCCC1`, the fluorescence artifact activation was 0.08% (inactive).

For the compound `CC(=O)N1C(=O)C(=C2C=C(C)OC(C)=C2)c2ccccc21`, the fluorescence artifact activation is 21.3% (active).

On to `O=[N+]([O-])c1ccc(NN=Cc2cccc3ccccc23)nc1`, for which the fluorescence artifact activation was 7.52% (inactive).

For `COC(=O)c1cc(NC(=O)c2ccccc2)c(=O)oc1C/C=N\OCc1ccc(Cl)cc1Cl`, the fluorescence artifact activation is 0.01% (inactive).

In the case of `COC(=O)C1(C)NC(c2ccc(C)cc2)C2C(=O)N(c3ccc(F)cc3)C(=O)C21` (stereo not given), the fluorescence artifact activation was 3.94% (inactive).

For the compound `CCOC(=O)CNc1ccc2c(c1)OCO2`, the fluorescence artifact activation is 2.35% (inactive).

Regarding `COc1ccc(NC(=O)CS(=O)(=O)c2cccc(Cl)c2)cc1`, the fluorescence artifact activation is 0.13% (inactive).

For `C[C@H](CO)N1C[C@H](C)[C@@H](CN(C)Cc2ccncc2)Oc2c(NC(=O)c3ccncc3)cccc2C1=O`, the fluorescence artifact activation is 1.32% (inactive).

For the compound `CN1C(=O)c2cccc3c(N)ccc(c23)C1=O`, the fluorescence artifact activation was 0.17% (inactive).

As for `Cc1ccc(NC(=O)COC(=O)/C=C/c2c(C)nn(-c3ccc(F)cc3)c2Cl)cc1F`, the fluorescence artifact activation was 0.01% (inactive).

`O=C1CCc2cc(S(=O)(=O)NC3CCCCC3)ccc2N1`: the fluorescence artifact activation was -0.07% (inactive).

For the compound `CC1(C)CC(=O)c2sc(NC(=O)Cc3cccs3)nc2C1`, the fluorescence artifact activation was 0.43% (inactive).

In the case of `CC(=O)Nc1ccc(S(=O)(=O)N2CCN3CCCC3C2)cc1` (stereo not given), the fluorescence artifact activation was -0.04% (inactive).

Source of the values: PubChem BioAssay AID504382 (The Scripps Research Institute Molecular Screening Center, 2011).
